# Reference: ChEMBL document CHEMBL4020828, “Design and Syntheses of Highly Potent Teixobactin Analogues against Staphylococcus aureus, Methicillin-Resistant Staphylococcus aureus (MRSA), and Vancomycin-Resistant Enterococci (VRE) in Vitro and in Vivo” (J Med Chem, 2018)
# Active and inactive are the calls of the source. No cut-off for these calls is given here.
# What was measured:
# Staphylococcus aureus [1] = assay: Antibacterial activity against methicillin-resistant Staphylococcus aureus ATCC 33591 after 24 hrs; format: functional; conditions: ATCC 33591, 24 h
# Oryctolagus cuniculus = assay: Toxicity in New Zealand white rabbit corneal-damage model assessed as effect on wound healing at 0.3% administered 4 times a day tropically for 10 days by fluorescein staining-based slit-lamp biomicroscopy; conditions: in vivo, topical_or_ocular, 240 h
# Method in brief: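 Rabbit cornea circularly debrided, then 50 µl of 0.3% (w/v) peptide applied topically 4 times/day. Vehicle (PBS) served as control, 2 eyes PBS versus 4 eyes treated. Re-epithelialization and wound closure followed over time by fluorescein staining and slit-lamp biomicroscopy.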
# [2] = system: Staphylococcus saprophyticus; assay: Antibacterial activity against Staphylococcus saprophyticus ATCC BAA 750 after 24 hrs; format: functional; conditions: ATCC BAA 750, 24 h
# [3] = system: Staphylococcus saprophyticus; assay: Antibacterial activity against Staphylococcus saprophyticus ATCC 15305 after 24 hrs; format: functional; conditions: ATCC 15305, 24 h
# [4] = system: Staphylococcus saprophyticus; assay: Antibacterial activity against Staphylococcus saprophyticus ATCC 49453 after 24 hrs; format: functional; conditions: ATCC 49453, 24 h
# [5] = system: Staphylococcus saprophyticus; assay: Antibacterial activity against Staphylococcus saprophyticus ATCC 49907 after 24 hrs; format: functional; conditions: ATCC 49907, 24 h
# Enterococcus faecalis [6] = assay: Antibacterial activity against vancomycin-resistant Enterococcus faecalis isolate 1001 after 24 hrs; format: functional; conditions: isolate 1001, 24 h
# Enterococcus faecalis [7] = assay: Antibacterial activity against vancomycin-resistant Enterococcus faecalis isolate 1002 after 24 hrs; format: functional; conditions: isolate 1002, 24 h
# Enterococcus faecalis [8] = assay: Antibacterial activity against vancomycin-resistant Enterococcus faecalis isolate 1004 after 24 hrs; format: functional; conditions: isolate 1004, 24 h
# Enterococcus faecalis [9] = assay: Antibacterial activity against vancomycin-resistant Enterococcus faecalis isolate 1008 after 24 hrs; format: functional; conditions: isolate 1008, 24 h
# Enterococcus faecalis [10] = assay: Antibacterial activity against vancomycin-resistant Enterococcus faecalis ATCC 700802 after 24 hrs; format: functional; conditions: ATCC 700802, 24 h
# Enterococcus faecalis [11] = assay: Antibacterial activity against vancomycin-resistant Enterococcus faecalis ATCC 29212 after 24 hrs; format: functional; conditions: ATCC 29212, 24 h
# Staphylococcus aureus [12] = assay: Antibacterial activity against methicillin-resistant Staphylococcus aureus ATCC 700699 after 24 hrs; format: functional; conditions: ATCC 700699, 24 h
# Staphylococcus aureus [13] = assay: Antibacterial activity against methicillin-resistant Staphylococcus aureus isolate 42412 after 24 hrs; format: functional; conditions: isolate 42412, 24 h
# Staphylococcus aureus [14] = assay: Antibacterial activity against methicillin-resistant Staphylococcus aureus isolate 21455 after 24 hrs; format: functional; conditions: isolate 21455, 24 h
# Staphylococcus aureus [15] = assay: Antibacterial activity against methicillin-resistant Staphylococcus aureus isolate 1003 after 24 hrs; format: functional; conditions: isolate 1003, 24 h
# Staphylococcus aureus [16] = assay: Antibacterial activity against Staphylococcus aureus ATCC 29213 after 24 hrs; format: functional; conditions: ATCC 29213, 24 h
# [17] = system: Staphylococcus epidermidis; assay: Antibacterial activity against Staphylococcus epidermidis 12228 after 24 hrs; format: functional; conditions: Staphylococcus epidermidis, 12228, 24 h
# Bacillus cereus = assay: Antibacterial activity against Bacillus cereus ATCC 11788 after 24 hrs; format: functional; conditions: ATCC 11788, 24 h
# Staphylococcus aureus [18] = assay: Bactericidal activity against Staphylococcus aureus ATCC 29213 after 24 hrs; format: functional
# Staphylococcus aureus [19] = assay: Bactericidal activity against Staphylococcus aureus 4299 after 24 hrs; format: functional
# Staphylococcus aureus [20] = assay: Bactericidal activity against methicillin-resistant Staphylococcus aureus ATCC 700699 after 24 hrs; format: functional
# Staphylococcus aureus [21] = assay: Bactericidal activity against methicillin-resistant Staphylococcus aureus isolate 21455 after 24 hrs; format: functional
# Staphylococcus aureus [22] = assay: Ratio of MBC to MIC for Staphylococcus aureus ATCC 29213; format: functional
# Staphylococcus aureus [23] = assay: Ratio of MBC to MIC for Staphylococcus aureus 4299; format: functional
# Pseudomonas aeruginosa = assay: Antibacterial activity against Pseudomonas aeruginosa after 24 hrs; format: functional
# Staphylococcus aureus [24] = assay: Antibacterial activity against Staphylococcus aureus ATCC 29213 at 5 to 20 times MIC after 24 hrs; format: functional
# Staphylococcus aureus [25] = assay: Antibacterial activity against methicillin-resistant Staphylococcus aureus ATCC 33591 at 5 to 20 times MIC after 24 hrs; format: functional
# Staphylococcus aureus [26] = assay: Bactericidal activity against Staphylococcus aureus ATCC 29213 assessed as log reduction in bacterial load at 0.5 to 1 ug/ml after 8 hrs by time-kill assay; format: functional
# [27] = Cytotoxicity against human A549 cells assessed as cell viability at 15.62 to 250 ug/ml after 24 hrs by MTS assay relative to control; format: cell-based; conditions: read-out: Activity
# Method in brief: (§1)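 Cells exposed 24 h to peptide at 15.62–250 µg/ml, prepared fresh in culture medium from a 500 µg/ml stock. Controls were DMSO (0.1% v/v) or nocodazole (5 µg/ml in DMSO). Metabolic activity was read by MTS viability assay. Mean ± SEM of three independent triplicate experiments.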
# [28] = Cytotoxicity against human primary HDF assessed as cell viability at 15.62 to 250 ug/ml after 24 hrs by MTS assay relative to control; format: cell-based; conditions: primary HDF cells, read-out: Activity; method in brief: as §1
# Staphylococcus aureus [29] = assay: (§2) Antibacterial activity against Staphylococcus aureus ATCC 29213 infected in C57BL6 mouse cornea assessed as decrease in conjunctival chemosis at 0.3% administered tropically 2 times on day 1, 4 times on day 2 and 2 times on day 3 starting from 6 hrs post infection measured 48 hrs post last dose by slit-lamp photography; format: functional
# Method in brief: (§3)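 Mouse corneal epithelium scratched with a scalpel, then infected with 15 µl of 6×10⁶ CFU/ml S. aureus ATCC 29213. From 6 h p.i., 15 µl of PBS vehicle, 0.3% w/v peptide in PBS or 0.3% moxifloxacin was applied, 8 doses total. Outcomes were slit-lamp examination, AS-OCT corneal thickness and CFU counts of harvested corneas (mean log₁₀ CFU/tissue ± SEM).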
# Staphylococcus aureus [30] = assay: as §2, with “corneal infiltrates” for “conjunctival chemosis”; format: functional; method in brief: as §3
# Staphylococcus aureus [31] = assay: as §2, with “mean corneal thickness” for “decrease in conjunctival chemosis”, “24” for “48”, “AS-OCT method (reference value: 151.7 +/- 12.7 micrometer)” for “slit-lamp photography”; format: functional; method in brief: as §3
# Staphylococcus aureus [32] = assay: as §2, with “mean corneal thickness” for “decrease in conjunctival chemosis”, “AS-OCT method (reference value: 186.2 +/- 17.5 micrometer)” for “slit-lamp photography”; format: functional; method in brief: as §3
# Staphylococcus aureus [33] = assay: Antibacterial activity against Staphylococcus aureus ATCC 29213 infected in C57BL6 mouse cornea assessed as decrease in bacterial load/tissue at 0.3% administered tropically 2 times on day 1, 4 times on day 2 and 2 times on day 3 starting from 6 hrs post infection measured 48 hrs post last dose; format: functional; parameters: scale not given: the % may be the effect or the level left; method in brief: as §3
# [34] = Cytotoxicity against human primary HDF assessed as cytoskeleton or nuclear disruption at 15.62 to 250 ug/ml after 24 hrs by rhodamine-phalloidin/Hoechst 33342 staining-based fluorescence microscopic method; format: cell-based
# Method in brief: (§4)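 After 24 h peptide exposure, cells were fixed and stained with rhodamine-phalloidin (actin), Alexa Fluor 488 anti-α-tubulin and Hoechst 33342 (nuclei). They were then imaged by automated high-content microscopy. Nocodazole (10 µg/ml) served as toxicity control. Representative images shown at 62.5 µg/ml.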
# A549 [35] = assay: Cytotoxicity against human A549 cells assessed as cytoskeleton or nuclear disruption at 15.62 to 250 ug/ml after 24 hrs by rhodamine-phalloidin/Hoechst 33342 staining-based fluorescence microscopic method; format: cell-based; conditions: a549, 24 h; method in brief: as §4
# [36] = Cytotoxicity against human primary HDF assessed as effect on cell morphology at 15.62 to 250 ug/ml after 24 hrs by rhodamine-phalloidin/Hoechst 33342 staining-based fluorescence microscopic method; method in brief: as §4
# A549 [37] = assay: Cytotoxicity against human A549 cells assessed as effect on cell morphology at 15.62 to 250 ug/ml after 24 hrs by rhodamine-phalloidin/Hoechst 33342 staining-based fluorescence microscopic method; conditions: a549, 24 h; method in brief: as §4
# [38] = system: Bacillus subtilis (Bacillus subtilis); assay: Antibacterial activity against Bacillus subtilis ATCC 6633 after 24 hrs; conditions: ATCC 6633, 24 h
# A549 [39] = assay: Cytotoxicity against human A549 cells assessed as loss of adhered cells at 5 ug/ml after 24 hrs by MTS assay; format: cell-based; conditions: a549, 24 h
# Method in brief: (§5)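 A549 lung epithelial cells or primary human dermal fibroblasts exposed 24 h to peptide (15.62–250 µg/ml, dissolved fresh in culture medium). Nocodazole (5 µg/ml in DMSO) served as toxicity control, with 0.1% v/v DMSO as vehicle control. Metabolic activity was read by MTS viability assay. Data are from three independent triplicate experiments, given as mean ± SEM.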
# [40] = Cytotoxicity against human primary HDF assessed as loss of adhered cells at 5 ug/ml after 24 hrs by MTS assay; format: cell-based; method in brief: as §5
compound,measurement,setting,value
CC[C@@H](C)[C@@H](NC(=O)[C@@H](CCCNC(=N)N)NC(=O)[C@H](CO)NC(=O)[C@@H](NC(=O)[C@@H](Cc1ccccc1)NC)[C@@H](C)CC)C(=O)N[C@H](C(=O)N[C@@H](CO)C(=O)N[C@H]1C(=O)N[C@@H](C)C(=O)N[C@@H](CC(C)C)C(=O)N[C@@H]([C@@H](C)CC)C(=O)O[C@H]1C)[C@@H](C)CC,MIC,Staphylococcus aureus [1],0.125 µg/mL
same,Activity,Oryctolagus cuniculus,Non-Toxic
same,MIC,[2],< 0.0625 µg/mL
same,MIC,[3],< 0.0625 µg/mL
same,MIC,[4],< 0.0625 µg/mL
same,MIC,[5],< 0.0625 µg/mL
same,MIC,Enterococcus faecalis [6],0.5 µg/mL
same,MIC,Enterococcus faecalis [7],1 µg/mL
same,MIC,Enterococcus faecalis [8],0.25 µg/mL
same,MIC,Enterococcus faecalis [9],0.5 µg/mL
same,MIC,Enterococcus faecalis [10],0.5 µg/mL
same,MIC,Enterococcus faecalis [11],0.5 µg/mL
same,MIC,Staphylococcus aureus [12],0.25 µg/mL
same,MIC,Staphylococcus aureus [13],0.0313 µg/mL
same,MIC,Staphylococcus aureus [14],0.0313 µg/mL
same,MIC,Staphylococcus aureus [15],0.5 µg/mL
same,MIC,Staphylococcus aureus [16],< 0.0625 µg/mL
same,MIC,[17],< 0.0625 µg/mL
same,MIC,Bacillus cereus,0.5 µg/mL
same,Activity,Staphylococcus aureus [18],Active
same,Activity,Staphylococcus aureus [19],Active
same,Activity,Staphylococcus aureus [20],Active
same,Activity,Staphylococcus aureus [21],Active
same,Ratio,Staphylococcus aureus [22],<4
same,Ratio,Staphylococcus aureus [23],<4
same,Activity,Pseudomonas aeruginosa,inactive
same,Activity,Staphylococcus aureus [24],Active
same,Activity,Staphylococcus aureus [25],Active
same,Activity,Staphylococcus aureus [26],>=2 deltalog10CFU/ml
same,viability at 24 h,[27],≥ 80%
same,viability at 24 h,[28],≥ 80%
same,Activity,Staphylococcus aureus [29],Active
same,Activity,Staphylococcus aureus [30],Active
same,Activity,Staphylococcus aureus [31],92.3 um
same,Activity,Staphylococcus aureus [32],121.7 um
same,Activity,Staphylococcus aureus [33],>99%
same,Activity,[34],Non-Toxic
same,Activity,A549 [35],Non-Toxic
same,Activity,[36],Non-Toxic
same,Activity,A549 [37],Non-Toxic
same,MIC,[38],0.125 µg/mL
COC(=O)Nc1nc2ccc(C(=O)c3cccs3)cc2[nH]1 [NOCODAZOLE],Activity,A549 [39],Toxic
same,Activity,[40],Toxic
